Experiments:
[1] = system: MCF7; test: Growth inhibition of human MCF7 cells at 10 uM after 4 days by MTT assay in presence of 5% heat-inactivated fetal bovine serum treated with dextran-coated charcoal and 17-beta-estradiol relative to ICI-182780; type: functional; conditions: MCF7, 96 h, read-out: GI
How it was run: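 MCF-7 cells in MEM with 5% dextran-coated-charcoal-treated heat-inactivated FBS plus 1 nM 17β-estradiol were exposed for four days to test compound (10 µM), ICI 182,780 (1 µM) or vehicle. MTT absorbance was read at 550 nm. Effect was calculated as (OD vehicle − OD test) × 100 / (OD vehicle − OD ICI 182,780). Values are mean ± SEM of at least three assays.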

[2] = system: MCF7; test: Growth inhibition of human MCF7 cells at 10 uM after 4 days by MTT assay in presence of 10% fetal bovine serum relative to control; type: functional; conditions: MCF7, 96 h, read-out: GI
How it was run: (§1)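 LNCaP or MCF-7 cells in MEM with 10% FBS were given test compound at 10 µM or 0.1% DMSO vehicle; MCF-7 exposure was four days. MTT read-out at 550 nm. Inhibition was calculated as (OD vehicle − OD test) × 100 / OD vehicle. Values are mean ± SEM, n = 4, ANOVA versus vehicle.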

[3] = system: LNCaP; test: Growth inhibition of human LNCAP cells after 4 days by MTT assay in presence of 10% fetal bovine serum; type: functional, cell-based; conditions: 96 h
How it was run: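 LNCaP cells were cultured in MEM with 10% FBS in 96-well plates against 0.1% DMSO vehicle. Viable cells were estimated by MTT conversion to formazan, read as absorbance at 550 nm. IC50 was derived from growth inhibition relative to vehicle. Values are mean ± SEM.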

[4] = system: LNCaP; test: Growth inhibition of human LNCAP cells at 10 uM after 4 days by MTT assay in presence of 10% fetal bovine serum relative to control; type: functional; conditions: 96 h, read-out: GI; how it was run: as §1
[5] = system: MCF7; test: Growth inhibition of human MCF7 cells after 4 days by MTT assay in presence of 5% heat-inactivated fetal bovine serum treated with dextran-coated charcoal and 17-beta-estradiol; type: functional, cell-based; conditions: MCF7, 96 h
[6] = system: MCF7; test: Growth inhibition of human MCF7 cells after 4 days by MTT assay in presence of 10% fetal bovine serum; type: functional, cell-based; conditions: MCF7, 96 h
[7] = system: HeLa; test: Cytotoxicity against human HeLa cells; type: functional, cell-based
[8] = system: K562; test: Cytotoxicity against human K562 cells; type: functional, cell-based
[9] = system: MCF7; test: Cytotoxicity against human MCF7 cells after 4 days by MTT assay; type: functional, cell-based; conditions: MCF7, 96 h
How it was run: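 MCF-7 cells in minimal essential medium, with either 10% FBS or 5% dextran-charcoal-treated FBS plus 1 nM 17β-estradiol, were exposed to secosterols for four days. Vehicle was 0.1% DMSO. Read-out was MTT formazan absorbance at 550 nm, expressed as % of vehicle. IC50 was derived from growth inhibition, mean ± SEM of ≥3 independent assays.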

[10] = system: LNCaP; test: Growth inhibition of human LNCAP cells at 1 uM after 4 days by MTT assay; type: functional; conditions: 96 h, read-out: GI
[11] = system: MCF7; test: Growth inhibition of human MCF7 cells at 1 uM after 4 days by MTT assay; type: functional; conditions: MCF7, 96 h, read-out: GI
[12] = system: LNCaP; test: Cytotoxicity against human LNCAP cells after 4 days by MTT assay; type: functional, cell-based; conditions: 96 h
How it was run: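 LNCaP cells grown in minimal essential medium with 10% FBS, exposed to secosterols for four days in 96-well plates, with 0.1% DMSO as vehicle. Viable cells were estimated from MTT conversion to formazan, read at 550 nm. Absorbance was expressed relative to vehicle (100%), and IC50 was taken from growth inhibition, mean ± SEM of ≥3 independent assays.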

Structure (SMILES)	IC50 [3]	IC50 [5]	IC50 [6]	inhibition of growth at 10 µM [1]	inhibition of growth at 10 µM [2]	inhibition of growth at 10 µM [4]	IC50 [7]	IC50 [8]	IC50 [9]	inhibition of growth at 1 µM [10]	inhibition of growth at 1 µM [11]	IC50 [12]
CC(=O)OCC[C@]1(C)[C@@H]([C@H](C)/C=C\C(C)C(C)C)CC[C@H]1C1=C[C@H](O)[C@H]2C[C@@H](O)CC[C@]2(C)C1=O (some centres not stated)	6.7 µM	6 µM		62%	27%	45%						
C=C(CC[C@@H](C)[C@H]1CC[C@@H](C2=C[C@H](O)[C@H]3C[C@@H](O)CC[C@]3(C)C2=O)[C@]1(C)CCOC(C)=O)C(C)C		3.8 µM		50%	≤ 10%	≤ 10%						
C[C@]12CC[C@@H]3c4ccc(O)cc4C[C@@H](CCCCCCCCC[S+]([O-])CCCC(F)(F)C(F)(F)F)[C@H]3[C@@H]1CC[C@@H]2O (some centres not stated) [FULVESTRANT]									0.018 µM	100%	100%	0.018 µM

Continued by falling IC50 [5], values first:

IC50 [3]	IC50 [5]	IC50 [6]	Structure (SMILES)	inhibition of growth at 10 µM [1]	inhibition of growth at 10 µM [2]	inhibition of growth at 10 µM [4]	IC50 [7]	IC50 [8]	IC50 [9]	inhibition of growth at 1 µM [10]	inhibition of growth at 1 µM [11]	IC50 [12]
7 µM	7.4 µM	7.6 µM	CC(=O)OCC[C@]1(C)[C@@H]([C@H](C)/C=C/C(C)C)CC[C@H]1C1=C[C@H](O)[C@H]2C[C@@H](O)CC[C@]2(C)C1=O	86%	34%	76%	7 µM	6.5 µM				
5.4 µM	5.4 µM	7 µM	CCC(C)/C=C/[C@@H](C)[C@H]1CC[C@@H](C2=C[C@H](O)[C@H]3C[C@@H](O)CC[C@]3(C)C2=O)[C@]1(C)CCOC(C)=O (some centres not stated)	90%	49%	83%						
